Measurements: ChEMBL document CHEMBL1127294, “Development of a model for the delta opioid receptor pharmacophore. 1. Conformationally restricted Tyr1 replacements in the cyclic delta receptor selective tetrapeptide Tyr-c[D-Cys-Phe-D-Pen]OH (JOM-13)” (J Med Chem, 1994)
Peptide text beside a SMILES is read from it.

Assays:
Mu-type opioid receptor [1] = molecular target: T1, Mu-type opioid receptor (Cavia porcellus, UniProt P97266); test: Displacement of [3H]DAMGO from mu opioid receptor of guinea pig brain membrane
T1 sequence (P97266 whole entry): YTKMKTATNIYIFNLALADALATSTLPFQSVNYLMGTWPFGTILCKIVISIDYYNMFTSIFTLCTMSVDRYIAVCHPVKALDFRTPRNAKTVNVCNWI

[2] = molecular target: Delta-type opioid receptor (Mus musculus, UniProt P32300); test: Inhibitory concentration against delta opioid receptor in mouse vas deferens assay; type: tissue-based
Sequence of Delta-type opioid receptor (P32300 whole entry): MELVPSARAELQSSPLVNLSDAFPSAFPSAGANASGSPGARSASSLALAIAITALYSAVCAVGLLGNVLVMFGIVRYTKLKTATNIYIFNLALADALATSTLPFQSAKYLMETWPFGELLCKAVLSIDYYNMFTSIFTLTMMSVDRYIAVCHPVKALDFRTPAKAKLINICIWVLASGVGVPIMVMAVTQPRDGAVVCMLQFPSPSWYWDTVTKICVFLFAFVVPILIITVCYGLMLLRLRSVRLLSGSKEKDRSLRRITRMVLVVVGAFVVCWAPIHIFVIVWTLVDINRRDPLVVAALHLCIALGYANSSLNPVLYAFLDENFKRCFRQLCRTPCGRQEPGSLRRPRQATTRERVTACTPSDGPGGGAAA
Method in brief: (§1)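 Electrically stimulated tissue in Krebs bicarbonate, 37 °C, 95% O2/5% CO2, 0.1 Hz, supramaximal voltage. MVD used male ICR mouse vas deferens, Mg-free buffer, 0.5 g tension, 2.0 ms pulses. GPI used male Hartley guinea pig ileum myenteric plexus strips, 1 g tension, 0.4 ms pulses. Cumulative agonist doses, 3 min each. IC50 from Hill fit to mean inhibition data, 2–4 tissues.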

Mu-type opioid receptor [3] = molecular target: T1, Mu-type opioid receptor; test: Inhibitory concentration of compound against mu opioid receptor in guinea pig ileum assay; type: tissue-based; method in brief: as §1
[4] = molecular target: Opioid receptors; mu & delta (UniProt P41143+P35372); test: Ratio of IC50 against mu opioid to IC50 against delta opioid receptor; method in brief: as §1
Sequence of Opioid receptors; mu & delta (P35372 whole entry, looked up): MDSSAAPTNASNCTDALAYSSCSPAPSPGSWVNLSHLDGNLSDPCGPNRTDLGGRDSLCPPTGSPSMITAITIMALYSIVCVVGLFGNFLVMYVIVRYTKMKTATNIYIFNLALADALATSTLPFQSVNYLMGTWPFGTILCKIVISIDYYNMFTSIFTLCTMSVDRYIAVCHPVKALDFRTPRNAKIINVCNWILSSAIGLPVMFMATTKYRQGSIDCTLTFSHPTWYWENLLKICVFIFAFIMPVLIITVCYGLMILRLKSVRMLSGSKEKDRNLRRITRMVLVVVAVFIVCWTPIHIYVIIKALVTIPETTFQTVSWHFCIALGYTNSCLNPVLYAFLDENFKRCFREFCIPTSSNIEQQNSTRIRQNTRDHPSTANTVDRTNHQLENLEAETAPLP
Sequence of Opioid receptors; mu & delta (P41143 whole entry, looked up): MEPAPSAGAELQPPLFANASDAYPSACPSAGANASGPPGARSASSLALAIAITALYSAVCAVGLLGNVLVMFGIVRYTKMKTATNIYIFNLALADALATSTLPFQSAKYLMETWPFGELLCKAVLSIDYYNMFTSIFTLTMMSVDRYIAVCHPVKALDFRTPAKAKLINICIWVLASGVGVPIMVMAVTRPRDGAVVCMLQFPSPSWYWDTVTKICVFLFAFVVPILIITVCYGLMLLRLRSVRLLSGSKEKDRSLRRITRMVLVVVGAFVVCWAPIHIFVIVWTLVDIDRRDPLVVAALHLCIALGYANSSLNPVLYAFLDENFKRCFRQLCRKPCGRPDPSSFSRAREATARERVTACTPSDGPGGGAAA

Compound `CC1(C)SSC[C@H](NC(=O)[C@@](C)(N)Cc2ccc(O)cc2)C(=O)N[C@@H](Cc2ccccc2)C(=O)N[C@@H]1C(=O)O` (HELM PEPTIDE1{[C[C@](N)(Cc1ccc(O)cc1)C(=O)[*:2]].C.F.[Pen]}$PEPTIDE1,PEPTIDE1,2:R3-4:R3$$$V2.0) has a Ki (Mu-type opioid receptor [1]) greater than 10000 nM.
With `CC1(C)SSC[C@H](NC(=O)[C@@]2(N)Cc3ccc(O)cc3C2)C(=O)N[C@@H](Cc2ccccc2)C(=O)N[C@@H]1C(=O)O` the IC50 [2] was 340 nM, the IC50 (Mu-type opioid receptor [3]) was greater than 10000 nM and the Ki (Mu-type opioid receptor [1]) was 840 nM. For the same compound, the Ratio [4] was greater than 29.
`CC1(C)SSC[C@H](NC(=O)C2(N)CCc3cc(O)ccc3C2)C(=O)N[C@@H](Cc2ccccc2)C(=O)N[C@@H]1C(=O)O` (single isomer, unassigned) was tested, and the IC50 [2] was 340 nM, the IC50 (Mu-type opioid receptor [3]) was 4300 nM and the Ki (Mu-type opioid receptor [1]) was 310 nM. For the same compound, the Ratio [4] was 13.
For `CC1(C)SSC[C@H](NC(=O)C2(N)Cc3ccc(O)cc3C2)C(=O)N[C@@H](Cc2ccccc2)C(=O)N[C@@H]1C(=O)O` (single isomer, unassigned), the Ki (Mu-type opioid receptor [1]) was greater than 10000 nM.
Compound `CC1(C)SSC[C@H](NC(=O)C2NCC[C@H]2c2ccc(O)cc2)C(=O)N[C@@H](Cc2ccccc2)C(=O)N[C@@H]1C(=O)O` (single isomer, unassigned) has a Ki (Mu-type opioid receptor [1]) of 4440 nM.
Compound `CC1(C)SSC[C@H](NC(=O)[C@H]2NCC[C@H]2c2ccc(O)cc2)C(=O)N[C@@H](Cc2ccccc2)C(=O)N[C@@H]1C(=O)O` has an IC50 [2] of 75 nM, an IC50 (Mu-type opioid receptor [3]) of 12000 nM and a Ki (Mu-type opioid receptor [1]) of 720 nM. For the same compound, the Ratio [4] was 160.
For `CC1(C)SSC[C@H](NC(=O)C2NCC[C@@H]2c2ccc(O)cc2)C(=O)N[C@@H](Cc2ccccc2)C(=O)N[C@@H]1C(=O)O` (single isomer, unassigned), the Ki (Mu-type opioid receptor [1]) was 10000 nM.
For `CC1(C)SSC[C@H](NC(=O)[C@@H](N)Cc2ccc(O)cc2)C(=O)N[C@@H](Cc2ccccc2)C(=O)N[C@@H]1C(=O)O`, the IC50 [2] was 4.2 nM.
For `CC1(C)SSC[C@H](NC(=O)[C@H]2NCC[C@@H]2c2ccc(O)cc2)C(=O)N[C@@H](Cc2ccccc2)C(=O)N[C@@H]1C(=O)O`, the IC50 [2] was 1.6 nM, the IC50 (Mu-type opioid receptor [3]) was 770 nM and the Ki (Mu-type opioid receptor [1]) was 110 nM. It also gave a Ratio [4] of 480.
`CC1(C)SSC[C@H](NC(=O)[C@@H]2Cc3ccc(O)cc3CN2)C(=O)N[C@@H](Cc2ccccc2)C(=O)N[C@@H]1C(=O)O` (HELM PEPTIDE1{[O=C([C@@H]1Cc2ccc(O)cc2CN1)[*:2]].C.F.[Pen]}$PEPTIDE1,PEPTIDE1,2:R3-4:R3$$$V2.0) gave a Ki (Mu-type opioid receptor [1]) greater than 10000 nM.
Work on `CC1(C)SSC[C@H](NC(=O)[C@]2(N)CCc3cc(O)ccc3C2)C(=O)N[C@@H](Cc2ccccc2)C(=O)N[C@@H]1C(=O)O` yielded an IC50 [2] of 110 nM, an IC50 (Mu-type opioid receptor [3]) of 1800 nM and a Ki (Mu-type opioid receptor [1]) of 230 nM. The Ratio [4] was 16.
